From ChEMBL document CHEMBL1144689, “Antileukemic activity of genistein, a major isoflavone present in soy products” (J Nat Prod, 2008)

How the values were obtained:
MOLT-3 [1] = assay: Growth inhibition of human MOLT3 cells after 48 hrs; assay type: functional
Outline: (§1)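 Human leukemic cells (RPMI-1640, 10% heat-inactivated FBS), log phase, seeded at 2 × 10^4 cells/mL. Exposed to 1, 2, 5, 10 or 20 µM (DMSO stock). Cell number counted with a Coulter particle counter at 48 h. Growth inhibition as % of untreated control. IG50 is the concentration giving 50% inhibition. Triplicate, three repeats, mean ± SEM.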

HL-60 [2] = assay: Growth inhibition of human HL60 cells after 48 hrs; assay type: functional; outline: as §1
Raji [3] = assay: Growth inhibition of human Raji cells after 48 hrs; assay type: functional; outline: as §1
[4] = Growth inhibition of human KG1a cells after 48 hrs; assay type: functional, KG-1a; outline: as §1
MOLT-3 [5] = assay: Antileukemic activity against human MOLT3 cells at 1 uM after 24 hrs by clonogenic assay; assay type: functional
Outline: (§2)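 Log-phase cells at 2 × 10^4 cells/mL in RPMI-1640 with 10% heat-inactivated FBS, 37 °C, 5% CO2. Drug (DMSO stock) at 1, 2, 5, 10 or 20 µM for 24 h, removed by centrifugation. 100 cells plated in 0.45% soft agar with 20% serum. Colonies >50 cells counted after 15 days. Loss of clonogenicity as % of untreated control. Triplicate, three repeats, mean ± SEM.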

HL-60 [6] = assay: Antileukemic activity against human HL60 cells at >2 uM after 24 hrs by clonogenic assay; assay type: functional; outline: as §2
Raji [7] = assay: Antileukemic activity against human Raji cells at >2 uM after 24 hrs by clonogenic assay; assay type: functional; outline: as §2
MOLT-3 [8] = assay: Antileukemic activity against human MOLT3 cells after 24 hrs by clonogenic assay; assay type: functional; conditions: MOLT-3, 24 h, read-out: LC50 (the source's name)
Outline: (§3)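 Log-phase cells seeded at 2 × 10^4 cells/mL in RPMI-1640 with 10% heat-inactivated FBS at 37 °C, 5% CO2, then exposed 24 h to 1–20 µM (DMSO stock). Drug washed out by centrifugation. 100 cells plated in 0.45% soft agar with 20% serum for 15 days, and colonies (>50 cells) counted. Loss of clonogenicity is relative to untreated control. Triplicates, repeated three times, mean ± SEM. LC50 read from the dose curve.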

HL-60 [9] = assay: Antileukemic activity against human HL60 cells after 24 hrs by clonogenic assay; assay type: functional; conditions: HL-60, 24 h, read-out: LC50 (the source's name); outline: as §3
Raji [10] = assay: Antileukemic activity against human Raji cells after 24 hrs by clonogenic assay; assay type: functional; conditions: read-out: LC50 (the source's name); outline: as §3
L1210 [11] = assay: Growth inhibition of mouse L1210 cells at 1 uM after 12 hrs; assay type: functional; conditions: L1210, 12 h, read-out: GI
Outline: (§4)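 For L1210 (RPMI-1640, 5% heat-inactivated FCS, 6 µM 2-mercaptoethanol), log-phase cultures at 2 × 10^4 cells/mL were given 1–20 µM for 12, 24 or 48 h. Coulter particle counter counts were expressed as % growth inhibition versus untreated control. IG50 was taken at 24 h. Triplicate, three repeats, mean ± SEM.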

L1210 [12] = assay: Growth inhibition of mouse L1210 cells at 1 uM after 24 hrs; assay type: functional; conditions: L1210, 24 h, read-out: GI; outline: as §4
L1210 [13] = assay: Growth inhibition of mouse L1210 cells at 1 uM after 48 hrs; assay type: functional; conditions: L1210, 48 h, read-out: GI; outline: as §4
L1210 [14] = assay: Growth inhibition of mouse L1210 cells at 2 uM after 12 hrs; assay type: functional; conditions: L1210, 12 h, read-out: GI; outline: as §4
L1210 [15] = assay: Growth inhibition of mouse L1210 cells at 2 uM after 24 hrs; assay type: functional; conditions: L1210, 24 h, read-out: GI; outline: as §4
L1210 [16] = assay: Growth inhibition of mouse L1210 cells at 2 uM after 48 hrs; assay type: functional; conditions: L1210, 48 h, read-out: GI; outline: as §4
L1210 [17] = assay: Growth inhibition of mouse L1210 cells at 5 uM after 12 hrs; assay type: functional; conditions: L1210, 12 h, read-out: GI; outline: as §4
L1210 [18] = assay: Growth inhibition of mouse L1210 cells at 5 uM after 24 hrs; assay type: functional; conditions: L1210, 24 h, read-out: GI; outline: as §4
L1210 [19] = assay: Growth inhibition of mouse L1210 cells at 5 uM after 48 hrs; assay type: functional; conditions: L1210, 48 h, read-out: GI; outline: as §4
L1210 [20] = assay: Growth inhibition of mouse L1210 cells at 10 uM after 12 hrs; assay type: functional; conditions: L1210, 12 h, read-out: GI; outline: as §4
L1210 [21] = assay: Growth inhibition of mouse L1210 cells at 10 uM after 24 hrs; assay type: functional; conditions: L1210, 24 h, read-out: GI; outline: as §4
L1210 [22] = assay: Growth inhibition of mouse L1210 cells at 10 uM after 48 hrs; assay type: functional; conditions: L1210, 48 h, read-out: GI; outline: as §4
L1210 [23] = assay: Growth inhibition of mouse L1210 cells at 20 uM after 12 hrs; assay type: functional; conditions: L1210, 12 h, read-out: GI; outline: as §4
L1210 [24] = assay: Antileukemic activity against mouse L1210 cells at 1 uM after 12 hrs by clonogenic assay; assay type: functional
Outline: (§5)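 Murine L1210 cells cultured in RPMI-1640 with 5% heat-inactivated FCS and 6 µM 2-mercaptoethanol. Log-phase cells at 2 × 10^4 cells/mL exposed to 1–20 µM for 12, 24 or 48 h, then drug removed by centrifugation. 100 cells plated in 0.45% soft agar with 10% serum. Colonies >50 cells counted at day 7. Result as % relative to untreated control. Triplicate, three repeats, mean ± SEM.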

L1210 [25] = assay: Antileukemic activity against mouse L1210 cells at 1 uM after 48 hrs by clonogenic assay; assay type: functional; outline: as §5
L1210 [26] = assay: Antileukemic activity against mouse L1210 cells at 2 uM after 12 hrs by clonogenic assay; assay type: functional; outline: as §5

For O=c1c(-c2ccc(O)cc2)coc2cc(O)cc(O)c12 [GENISTEIN], the IG50 (MOLT-3 [1]) was 12.7 µM, the IG50 (HL-60 [2]) was 18.2 µM and the IG50 (Raji [3]) was 18.6 µM. For the same compound, the IG50 [4] was 23 µM, the Activity (MOLT-3 [5]) was greater than 10% and the Activity (HL-60 [6]) was greater than 10%. The Activity (Raji [7]) was greater than 10%, the CC50 (MOLT-3 [8]) was 7.5 µM and the CC50 (HL-60 [9]) was 6.3 µM. For the same compound, the CC50 (Raji [10]) was 13.7 µM, the inhibition of growth at 1 µM (L1210 [11]) was 3.2% and the inhibition of growth at 1 µM (L1210 [12]) was 4.1%. The inhibition of growth at 1 µM (L1210 [13]) was 13.2%, the inhibition of growth at 2 µM (L1210 [14]) was 6.2% and the inhibition of growth at 2 µM (L1210 [15]) was 11.4%. The inhibition of growth at 2 µM (L1210 [16]) was 21.9%, the inhibition of growth at 5 µM (L1210 [17]) was 15.1% and the inhibition of growth at 5 µM (L1210 [18]) was 28.5%. The inhibition of growth at 5 µM (L1210 [19]) was 55.9%, the inhibition of growth at 10 µM (L1210 [20]) was 23.8% and the inhibition of growth at 10 µM (L1210 [21]) was 42.8%. For the same compound, the inhibition of growth at 10 µM (L1210 [22]) was 79.2%, the inhibition of growth at 20 µM (L1210 [23]) was 54.2% and the Activity (L1210 [24]) was 11%. The Activity (L1210 [25]) was 11.9% and the Activity (L1210 [26]) was 14%.
